What was measured:
[1] = target: cAMP-dependent protein kinase catalytic subunit PRKX (Homo sapiens) (UniProt P51817); assay: Inhibition of PRKX (unknown origin) using [gamma-33P]ATP assessed as residual activity at 3 uM
[2] = target: Serine/threonine-protein kinase TAO2 (Homo sapiens) (UniProt Q9UL54); assay: Inhibition of TAOK2 (unknown origin) using [gamma-33P]ATP assessed as residual activity at 3 uM
[3] = target: Calcium/calmodulin-dependent protein kinase type II subunit beta (Homo sapiens) (UniProt Q13554); assay: Inhibition of CAMK2b (unknown origin) using [gamma-33P]ATP assessed as residual activity at 3 uM
Sequence of Calcium/calmodulin-dependent protein kinase type II subunit beta (Homo sapiens) (Q13554 whole entry): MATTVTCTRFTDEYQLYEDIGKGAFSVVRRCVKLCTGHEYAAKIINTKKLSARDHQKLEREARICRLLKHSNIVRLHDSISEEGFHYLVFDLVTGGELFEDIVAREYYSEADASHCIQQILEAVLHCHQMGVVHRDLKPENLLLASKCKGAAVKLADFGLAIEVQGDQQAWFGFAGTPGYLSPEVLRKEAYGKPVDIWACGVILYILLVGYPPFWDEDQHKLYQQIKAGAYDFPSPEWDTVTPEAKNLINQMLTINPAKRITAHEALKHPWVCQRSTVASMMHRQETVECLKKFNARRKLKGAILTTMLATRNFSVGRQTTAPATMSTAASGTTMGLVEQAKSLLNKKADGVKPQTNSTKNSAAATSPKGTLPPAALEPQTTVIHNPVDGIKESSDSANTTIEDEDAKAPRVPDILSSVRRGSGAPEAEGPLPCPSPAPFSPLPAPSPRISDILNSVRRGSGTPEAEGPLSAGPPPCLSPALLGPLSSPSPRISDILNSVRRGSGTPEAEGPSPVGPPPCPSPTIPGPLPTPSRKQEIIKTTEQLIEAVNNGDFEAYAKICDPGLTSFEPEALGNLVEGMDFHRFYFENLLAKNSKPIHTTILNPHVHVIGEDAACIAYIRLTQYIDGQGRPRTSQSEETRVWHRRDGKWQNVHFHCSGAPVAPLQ
Procedure, shortened: (§1)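 Radiometric profiling across 288 kinases (261 wild-type, 27 mutant), run as an outsourced service. Inhibition read out as [gamma-33P]ATP incorporation into substrate.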

[4] = system: Receptor-type tyrosine-protein kinase FLT3 (Homo sapiens), P36888 [D835Y]; assay: Inhibition of FLT3 D835Y mutant (unknown origin) using [gamma-33P]ATP assessed as residual activity at 3 uM
Procedure, shortened: (§2)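 Radiometric kinase profiling service covering 288 kinases (261 wild-type, 27 mutant). Inhibition was read as incorporation from [γ-³³P]ATP.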

[5] = target: Ribosomal protein S6 kinase alpha-5 (Homo sapiens) (UniProt O75582); assay: Inhibition of MSK1 (unknown origin) using [gamma-33P]ATP assessed as residual activity at 3 uM
[6] = target: Phosphorylase b kinase gamma catalytic chain, liver/testis isoform (Homo sapiens) (UniProt P15735); assay: Inhibition of PHKg2 (unknown origin) using [gamma-33P]ATP assessed as residual activity at 3 uM
Sequence of Phosphorylase b kinase gamma catalytic chain, liver/testis isoform (Homo sapiens) (P15735 whole entry, canonical isoform): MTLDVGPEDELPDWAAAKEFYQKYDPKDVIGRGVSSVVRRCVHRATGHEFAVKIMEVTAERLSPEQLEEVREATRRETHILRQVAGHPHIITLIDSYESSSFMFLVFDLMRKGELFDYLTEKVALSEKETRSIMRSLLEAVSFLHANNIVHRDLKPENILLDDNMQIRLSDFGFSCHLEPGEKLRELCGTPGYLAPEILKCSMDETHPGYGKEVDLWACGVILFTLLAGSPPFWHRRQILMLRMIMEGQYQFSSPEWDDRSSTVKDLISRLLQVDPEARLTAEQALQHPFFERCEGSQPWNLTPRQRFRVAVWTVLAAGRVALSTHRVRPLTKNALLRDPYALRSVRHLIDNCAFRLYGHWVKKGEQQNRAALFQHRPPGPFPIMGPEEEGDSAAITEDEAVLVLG

[7] = target: Tyrosine-protein kinase JAK1 (Homo sapiens) (UniProt P23458); assay: Inhibition of JAK1 (unknown origin) using [gamma-33P]ATP assessed as residual activity at 3 uM; procedure, shortened: as §2
[8] = target: Ephrin type-A receptor 2 (Homo sapiens) (UniProt P29317); assay: Inhibition of EPHA2 (unknown origin) using [gamma-33P]ATP assessed as residual activity at 3 uM
Procedure, shortened: (§3)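 Reaction Biology HotSpot radiometric profiling panel of 288 kinases (261 wild-type, 27 mutant). Kinase activity was read out by incorporation of [γ-33P]ATP.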

[9] = system: Mast/stem cell growth factor receptor Kit (Homo sapiens), P10721 [V560G]; assay: Inhibition of c-Kit V560G mutant (unknown origin) using [gamma-33P]ATP assessed as residual activity at 3 uM
[10] = target: MAP/microtubule affinity-regulating kinase 3 (Homo sapiens) (UniProt P27448); assay: Inhibition of MARK3 (unknown origin) using [gamma-33P]ATP assessed as residual activity at 3 uM
Procedure, shortened: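 Contract radiometric panel screen of 288 kinases (261 wild-type, 27 mutant). Inhibition was read by [gamma-33P]ATP radioactivity incorporation.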

[11] = target: Tyrosine-protein kinase Fer (Homo sapiens) (UniProt P16591); assay: Inhibition of FER (unknown origin) using [gamma-33P]ATP assessed as residual activity at 3 uM; procedure, shortened: as §3
Sequence of Tyrosine-protein kinase Fer (Homo sapiens) (P16591 whole entry, looked up): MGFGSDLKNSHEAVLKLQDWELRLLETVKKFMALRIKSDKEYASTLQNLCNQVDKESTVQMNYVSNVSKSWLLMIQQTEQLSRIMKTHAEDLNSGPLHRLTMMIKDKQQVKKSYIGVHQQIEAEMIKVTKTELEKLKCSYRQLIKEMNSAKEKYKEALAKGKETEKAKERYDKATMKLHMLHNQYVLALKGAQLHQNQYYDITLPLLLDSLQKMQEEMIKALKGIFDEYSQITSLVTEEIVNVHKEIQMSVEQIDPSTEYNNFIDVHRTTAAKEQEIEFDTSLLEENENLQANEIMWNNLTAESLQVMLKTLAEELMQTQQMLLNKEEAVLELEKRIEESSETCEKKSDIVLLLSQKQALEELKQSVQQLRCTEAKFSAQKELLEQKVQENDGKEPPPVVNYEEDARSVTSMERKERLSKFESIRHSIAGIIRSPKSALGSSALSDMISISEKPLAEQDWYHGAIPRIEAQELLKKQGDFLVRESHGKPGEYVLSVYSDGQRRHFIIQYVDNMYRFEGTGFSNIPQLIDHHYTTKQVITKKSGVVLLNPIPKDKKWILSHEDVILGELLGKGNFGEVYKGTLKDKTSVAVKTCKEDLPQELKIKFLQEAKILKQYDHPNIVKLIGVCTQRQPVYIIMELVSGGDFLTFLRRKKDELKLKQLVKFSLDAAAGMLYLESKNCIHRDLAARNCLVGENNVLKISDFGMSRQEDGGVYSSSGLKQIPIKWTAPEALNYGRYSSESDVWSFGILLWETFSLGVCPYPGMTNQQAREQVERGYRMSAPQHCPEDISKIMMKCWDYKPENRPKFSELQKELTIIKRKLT

[12] = target: Mitogen-activated protein kinase 3 (Homo sapiens) (UniProt P27361); assay: Inhibition of ERK1 (unknown origin) using [gamma-33P]ATP assessed as residual activity at 3 uM; procedure, shortened: as §3
[13] = target: Serine/threonine-protein kinase 4 (Homo sapiens) (UniProt Q13043); assay: Inhibition of MST1 (unknown origin) using [gamma-33P]ATP assessed as residual activity at 3 uM
[14] = target: Serine/threonine-protein kinase TBK1 (Homo sapiens) (UniProt Q9UHD2); assay: Inhibition of TBK1 (unknown origin) using [gamma-33P]ATP assessed as residual activity at 3 uM
[15] = target: Tyrosine-protein kinase Tec (Homo sapiens) (UniProt P42680); assay: Inhibition of TEC (unknown origin) using [gamma-33P]ATP assessed as residual activity at 3 uM
[16] = target: Serine/threonine-protein kinase A-Raf (Homo sapiens) (UniProt P10398); assay: Inhibition of ARAF (unknown origin) using [gamma-33P]ATP assessed as residual activity at 3 uM; procedure, shortened: as §1
Sequence of Serine/threonine-protein kinase A-Raf (Homo sapiens) (P10398 whole entry): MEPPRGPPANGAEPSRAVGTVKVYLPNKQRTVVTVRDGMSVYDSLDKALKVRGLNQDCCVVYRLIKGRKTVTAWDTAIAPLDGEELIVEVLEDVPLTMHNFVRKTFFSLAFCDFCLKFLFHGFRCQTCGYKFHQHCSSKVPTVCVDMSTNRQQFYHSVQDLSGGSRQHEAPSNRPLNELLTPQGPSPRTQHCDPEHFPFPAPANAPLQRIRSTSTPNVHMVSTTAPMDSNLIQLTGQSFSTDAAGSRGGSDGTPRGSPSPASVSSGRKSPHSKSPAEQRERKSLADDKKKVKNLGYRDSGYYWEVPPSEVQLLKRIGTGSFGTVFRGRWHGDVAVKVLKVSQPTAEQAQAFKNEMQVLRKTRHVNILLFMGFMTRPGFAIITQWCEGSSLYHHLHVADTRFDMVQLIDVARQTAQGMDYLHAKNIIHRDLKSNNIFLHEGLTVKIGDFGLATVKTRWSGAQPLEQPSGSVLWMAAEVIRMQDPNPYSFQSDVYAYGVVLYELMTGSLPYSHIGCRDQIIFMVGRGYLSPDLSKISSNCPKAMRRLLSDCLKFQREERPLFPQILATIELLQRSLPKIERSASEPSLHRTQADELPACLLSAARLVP

[17] = target: Tyrosine-protein kinase Lck (Homo sapiens) (UniProt P06239); assay: Inhibition of LCK (unknown origin) using [gamma-33P]ATP assessed as residual activity at 3 uM; procedure, shortened: as §2
[18] = target: Homeodomain-interacting protein kinase 2 (Homo sapiens) (UniProt Q9H2X6); assay: Inhibition of HIPK2 (unknown origin) using [gamma-33P]ATP assessed as residual activity at 3 uM; procedure, shortened: as §2
[19] = target: Ephrin type-A receptor 4 (Homo sapiens) (UniProt P54764); assay: Inhibition of EPHA4 (unknown origin) using [gamma-33P]ATP assessed as residual activity at 3 uM; procedure, shortened: as §3
[20] = target: Protein kinase C alpha type (Homo sapiens) (UniProt P17252); assay: Inhibition of PKCa (unknown origin) using [gamma-33P]ATP assessed as residual activity at 3 uM
[21] = target: Eukaryotic elongation factor 2 kinase (Homo sapiens) (UniProt O00418); assay: Inhibition of EEF2K (unknown origin) using [gamma-33P]ATP assessed as residual activity at 3 uM; procedure, shortened: as §3
Sequence of Eukaryotic elongation factor 2 kinase (Homo sapiens) (O00418 whole entry): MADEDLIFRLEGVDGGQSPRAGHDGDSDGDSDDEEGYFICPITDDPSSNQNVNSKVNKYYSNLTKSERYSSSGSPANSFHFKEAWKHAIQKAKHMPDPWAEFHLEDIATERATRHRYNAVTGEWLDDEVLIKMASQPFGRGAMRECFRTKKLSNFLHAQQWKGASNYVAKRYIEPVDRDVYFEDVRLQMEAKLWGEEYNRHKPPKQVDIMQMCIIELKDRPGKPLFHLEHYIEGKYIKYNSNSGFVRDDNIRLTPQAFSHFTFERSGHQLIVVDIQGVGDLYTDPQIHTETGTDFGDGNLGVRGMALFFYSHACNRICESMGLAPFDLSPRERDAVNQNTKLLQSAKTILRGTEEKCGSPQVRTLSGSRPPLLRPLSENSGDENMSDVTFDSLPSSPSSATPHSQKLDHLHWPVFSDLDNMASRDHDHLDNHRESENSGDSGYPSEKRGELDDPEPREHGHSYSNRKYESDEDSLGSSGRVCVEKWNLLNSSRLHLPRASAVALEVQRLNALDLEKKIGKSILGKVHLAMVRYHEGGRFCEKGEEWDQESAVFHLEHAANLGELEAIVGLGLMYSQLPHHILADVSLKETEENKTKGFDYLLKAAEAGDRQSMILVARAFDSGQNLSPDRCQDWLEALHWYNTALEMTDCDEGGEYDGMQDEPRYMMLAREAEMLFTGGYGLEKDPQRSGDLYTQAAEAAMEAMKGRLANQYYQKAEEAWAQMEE

[22] = target: Tyrosine-protein kinase JAK2 (Homo sapiens) (UniProt O60674); assay: Inhibition of JAK2 (unknown origin) using [gamma-33P]ATP assessed as residual activity at 3 uM; procedure, shortened: as §2
[23] = target: Serine/threonine-protein kinase 3 (Homo sapiens) (UniProt Q13188); assay: Inhibition of MST2 (unknown origin) using [gamma-33P]ATP assessed as residual activity at 3 uM
Sequence of Serine/threonine-protein kinase 3 (Homo sapiens) (Q13188 whole entry): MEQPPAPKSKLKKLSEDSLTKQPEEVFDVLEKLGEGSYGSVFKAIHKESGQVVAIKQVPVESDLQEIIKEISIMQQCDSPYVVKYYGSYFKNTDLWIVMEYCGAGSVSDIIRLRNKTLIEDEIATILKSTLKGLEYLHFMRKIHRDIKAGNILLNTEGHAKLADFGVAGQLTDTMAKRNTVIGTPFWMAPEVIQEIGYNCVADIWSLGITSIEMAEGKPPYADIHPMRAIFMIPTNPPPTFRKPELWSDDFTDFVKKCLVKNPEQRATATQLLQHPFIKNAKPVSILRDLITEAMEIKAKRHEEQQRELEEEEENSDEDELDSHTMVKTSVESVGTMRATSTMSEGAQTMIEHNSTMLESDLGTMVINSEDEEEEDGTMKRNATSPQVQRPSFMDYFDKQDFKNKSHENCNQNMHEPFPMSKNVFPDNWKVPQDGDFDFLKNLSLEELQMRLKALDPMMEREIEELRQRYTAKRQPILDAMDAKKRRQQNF

[24] = target: Leucine-rich repeat serine/threonine-protein kinase 2 (Homo sapiens) (UniProt Q5S007); assay: Inhibition of LRRK2 (unknown origin) using [gamma-33P]ATP assessed as residual activity at 3 uM; procedure, shortened: as §2
[25] = target: Insulin receptor-related protein (Homo sapiens) (UniProt P14616); assay: Inhibition of IRR (unknown origin) using [gamma-33P]ATP assessed as residual activity at 3 uM; procedure, shortened: as §2
[26] = target: Casein kinase II subunit alpha' (Homo sapiens) (UniProt P19784); assay: Inhibition of CK2a2 (unknown origin) using [gamma-33P]ATP assessed as residual activity at 3 uM; procedure, shortened: as §3
Sequence of Casein kinase II subunit alpha' (Homo sapiens) (P19784 whole entry, looked up): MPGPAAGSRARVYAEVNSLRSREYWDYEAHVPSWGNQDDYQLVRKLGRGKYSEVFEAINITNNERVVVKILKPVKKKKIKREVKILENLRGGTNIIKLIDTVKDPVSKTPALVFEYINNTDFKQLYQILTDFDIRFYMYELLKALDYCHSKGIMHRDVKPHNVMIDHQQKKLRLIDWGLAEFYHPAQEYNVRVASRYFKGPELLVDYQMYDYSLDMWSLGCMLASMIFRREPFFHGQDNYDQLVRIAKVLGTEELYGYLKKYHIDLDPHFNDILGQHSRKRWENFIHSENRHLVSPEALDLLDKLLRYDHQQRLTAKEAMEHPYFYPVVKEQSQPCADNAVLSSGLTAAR

[27] = target: Calcium/calmodulin-dependent protein kinase type II subunit alpha (Homo sapiens) (UniProt Q9UQM7); assay: Inhibition of CAMK2a (unknown origin) using [gamma-33P]ATP assessed as residual activity at 3 uM; procedure, shortened: as §1
[28] = target: Serine/threonine-protein kinase Nek4 (Homo sapiens) (UniProt P51957); assay: Inhibition of NEK4 (unknown origin) using [gamma-33P]ATP assessed as residual activity at 3 uM
[29] = target: Ribosomal protein S6 kinase alpha-6 (Homo sapiens) (UniProt Q9UK32); assay: Inhibition of RSK4 (unknown origin) using [gamma-33P]ATP assessed as residual activity at 3 uM
Sequence of Ribosomal protein S6 kinase alpha-6 (Homo sapiens) (Q9UK32 whole entry): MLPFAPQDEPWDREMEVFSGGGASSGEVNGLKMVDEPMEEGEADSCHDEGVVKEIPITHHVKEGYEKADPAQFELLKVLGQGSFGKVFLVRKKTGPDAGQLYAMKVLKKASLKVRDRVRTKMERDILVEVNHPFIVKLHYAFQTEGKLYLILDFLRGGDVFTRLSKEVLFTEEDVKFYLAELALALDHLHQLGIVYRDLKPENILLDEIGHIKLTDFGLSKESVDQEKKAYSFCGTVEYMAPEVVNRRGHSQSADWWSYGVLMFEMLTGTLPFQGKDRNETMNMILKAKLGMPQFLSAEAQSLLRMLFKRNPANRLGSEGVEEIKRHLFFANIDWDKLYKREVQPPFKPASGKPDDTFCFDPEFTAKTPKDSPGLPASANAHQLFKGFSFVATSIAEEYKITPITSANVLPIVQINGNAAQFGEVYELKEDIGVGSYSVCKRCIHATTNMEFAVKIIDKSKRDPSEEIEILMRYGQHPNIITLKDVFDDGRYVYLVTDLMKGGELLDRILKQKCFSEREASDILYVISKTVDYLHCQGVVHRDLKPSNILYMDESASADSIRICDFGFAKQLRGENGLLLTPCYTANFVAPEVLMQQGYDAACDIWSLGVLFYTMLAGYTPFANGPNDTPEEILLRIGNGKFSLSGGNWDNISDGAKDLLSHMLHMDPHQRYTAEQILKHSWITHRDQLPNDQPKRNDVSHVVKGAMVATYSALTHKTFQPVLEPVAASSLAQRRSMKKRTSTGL

[30] = system: Proto-oncogene tyrosine-protein kinase receptor Ret (Homo sapiens), P07949 [V804M]; assay: Inhibition of RET V804M mutant (unknown origin) using [gamma-33P]ATP assessed as residual activity at 3 uM
[31] = target: Mitogen-activated protein kinase 13 (Homo sapiens) (UniProt O15264); assay: Inhibition of P38d (unknown origin) using [gamma-33P]ATP assessed as residual activity at 3 uM

Compound: CCc1ccc(-c2ccc3c(c2)-c2[nH]ncc2S(=O)(=O)N3C)cc1
- Activity [1]: 93%
- Activity [2]: 100%
- Activity [3]: 90%
- Activity [4]: 52%
- Activity [5]: 94%
- Activity [6]: 85%
- Activity [7]: 81%
- Activity [8]: 90%
- Activity [9]: 72%
- Activity [10]: 96%
- Activity [11]: 96%
- Activity [12]: 91%
- Activity [13]: 87%
- Activity [14]: 71%
- Activity [15]: 102%
- Activity [16]: 100%
- Activity [17]: 87%
- Activity [18]: 101%
- Activity [19]: 95%
- Activity [20]: 86%
- Activity [21]: 104%
- Activity [22]: 103%
- Activity [23]: 78%
- Activity [24]: 58%
- Activity [25]: 100%
- Activity [26]: 53%
- Activity [27]: 96%
- Activity [28]: 90%
- Activity [29]: 101%
- Activity [30]: 91%
- Activity [31]: 103%

— ChEMBL document CHEMBL2346629, “Discovery and characterization of novel allosteric FAK inhibitors” (Eur J Med Chem, 2013)
